Laboratory results taken from ChEMBL document CHEMBL6071149, “Synthesis and photo-induced anticancer activity of new 2-phenylethenyl-1H-benzo[e]indole dyes” (Eur J Med Chem, 2024).

Tests used:
G-361 [1] = test: Cytotoxicity against human G361 cells pretreated for 4 hrs followed by light irradiation of 10 J/cm2 at 414 nm measured after 68 hrs by MTT assay; format: functional, cell-based; details: G-361, light or radiation study
In short: (§1)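 Cells grown in phenol red-free DMEM with 10 % FBS, penicillin/streptomycin, 37 °C, 5 % CO₂. Compound added 24 h after plating and incubated 4 h. Irradiated cells received 414 nm LED light at 20 mW/cm², 10 J/cm², then were incubated 20 h or 68 h more. Dark plates were run in parallel without irradiation. MTT was added for 4 h, formazan dissolved in 10 % SDS, absorbance read at 570 nm. EC50 ± SD.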

[2] = Cytotoxicity against human BJ cells under dark condition measured after 72 hrs by MTT assay; format: toxicity, cell-based; in short: as §1
G-361 [3] = test: Cytotoxicity against human G361 cells under dark condition measured after 72 hrs by MTT assay; format: functional, cell-based; details: G-361, 72 h; in short: as §1

Work on CC1(C)C(/C=C/c2ccccc2[N+](=O)[O-])=Nc2ccc3ccccc3c21 yielded an EC50 (G-361 [1]) of 1.1 µM, an EC50 at 72 h [2] greater than 10 µM and an EC50 (G-361 [3]) of 7.8 µM.

For CC1(C)C(/C=C/c2cccc(C(F)(F)F)c2)=Nc2ccc3ccccc3c21, the EC50 (G-361 [1]) was 1.3 µM, the EC50 at 72 h [2] was greater than 10 µM and the EC50 (G-361 [3]) was 7.6 µM.

With CC1(C)C(/C=C/c2ccc([N+](=O)[O-])cc2)=Nc2ccc3ccccc3c21 the EC50 (G-361 [1]) was 0.8 µM, the EC50 at 72 h [2] was 6 µM and the EC50 (G-361 [3]) was 5.7 µM.

COc1ccc(/C=C/C2=Nc3ccc4ccccc4c3C2(C)C)cc1 showed an EC50 (G-361 [1]) of 5.2 µM and an EC50 (G-361 [3]) of 9.5 µM.

Work on CCN(CC)c1ccc(/C=C/C2=Nc3ccc4ccccc4c3C2(C)C)cc1 yielded an EC50 (G-361 [1]) greater than 10 µM and an EC50 (G-361 [3]) greater than 10 µM.

In the case of CC1(C)C(/C=C/c2ccc(Br)cc2)=Nc2ccc3ccccc3c21, the EC50 (G-361 [1]) is reported as 1.3 µM, the EC50 at 72 h [2] is reported as greater than 10 µM and the EC50 (G-361 [3]) is reported as 7.6 µM.

CC1(C)C(/C=C/c2ccc(C#N)cc2)=Nc2ccc3ccccc3c21 gave an EC50 (G-361 [1]) of 0.5 µM, an EC50 at 72 h [2] of 6.7 µM and an EC50 (G-361 [3]) of 5.1 µM.

CC1(C)C(/C=C/c2ccc(C(F)(F)F)cc2)=Nc2ccc3ccccc3c21 gave an EC50 (G-361 [1]) of 0.9 µM and an EC50 (G-361 [3]) of 4 µM.

With CC1(C)C(/C=C/c2ccc(F)cc2)=Nc2ccc3ccccc3c21 the EC50 (G-361 [1]) was 4.1 µM and the EC50 (G-361 [3]) was 7.3 µM.

For CC1(C)C(/C=C/c2ccc(C#N)c(F)c2)=Nc2ccc3ccccc3c21, the EC50 (G-361 [1]) was 0.6 µM, the EC50 at 72 h [2] was 7.2 µM and the EC50 (G-361 [3]) was 6.2 µM.

Compound CC1(C)C(/C=C/c2cccc(C#N)c2)=Nc2ccc3ccccc3c21 has an EC50 (G-361 [1]) of 0.9 µM and an EC50 (G-361 [3]) of 3.7 µM.

Compound CC1(C)C(/C=C/c2ccc(Cl)c([N+](=O)[O-])c2)=Nc2ccc3ccccc3c21 has an EC50 (G-361 [1]) of 0.3 µM, an EC50 at 72 h [2] greater than 10 µM and an EC50 (G-361 [3]) of 7.2 µM.

For CN(C)c1ccc(/C=C/C2=Nc3ccc4ccccc4c3C2(C)C)cc1, the EC50 (G-361 [1]) was greater than 10 µM and the EC50 (G-361 [3]) was greater than 10 µM.

In the case of CC1(C)C(/C=C/c2cc(C(F)(F)F)cc(C(F)(F)F)c2)=Nc2ccc3ccccc3c21, the EC50 (G-361 [1]) is reported as 1.3 µM, the EC50 at 72 h [2] is reported as greater than 10 µM and the EC50 (G-361 [3]) is reported as greater than 10 µM.

With Cc1ccc(/C=C/C2=Nc3ccc4ccccc4c3C2(C)C)cc1[N+](=O)[O-] the EC50 (G-361 [1]) was 0.9 µM, the EC50 at 72 h [2] was 8 µM and the EC50 (G-361 [3]) was 6.6 µM.

In the case of CC1(C)C(/C=C/c2ccccc2)=Nc2ccc3ccccc3c21, the EC50 (G-361 [1]) is reported as 2.8 µM and the EC50 (G-361 [3]) is reported as 6.5 µM.

For CC1(C)C(/C=C/c2cccc([N+](=O)[O-])c2)=Nc2ccc3ccccc3c21, the EC50 (G-361 [1]) was 0.4 µM, the EC50 at 72 h [2] was 5 µM and the EC50 (G-361 [3]) was 2.9 µM.

CC1(C)C(/C=C/c2ccc(F)c(C#N)c2)=Nc2ccc3ccccc3c21 gave an EC50 (G-361 [1]) of 1.4 µM and an EC50 (G-361 [3]) of 6.9 µM.

For CC1(C)C(/C=C/c2ccc(F)c([N+](=O)[O-])c2)=Nc2ccc3ccccc3c21, the EC50 (G-361 [1]) was 1.8 µM and the EC50 (G-361 [3]) was 7.9 µM.

Work on CC1(C)C(/C=C/c2cc([N+](=O)[O-])ccc2Cl)=Nc2ccc3ccccc3c21 yielded an EC50 (G-361 [1]) of 7.9 µM and an EC50 (G-361 [3]) greater than 10 µM.
